# Assay results gathered from unrelated publications.
# Lines come from different studies, so protocols differ.
# Action: inhibitor
# MET M1250T: Hepatocyte growth factor receptor (MET, Homo sapiens, UniProt P08581, M1250T)
# MET: Hepatocyte growth factor receptor (MET, Homo sapiens, UniProt P08581)
SMILES,target,assay,setting,inhibition [%]
CC/C(=N\NC(=O)NCc1cccc(O)c1)c1ccc(O)c(C)c1O,MET M1250T,enzyme activity,0.1 µM,-0.2
COc1cc2ncnc(Nc3ccc(Oc4ccccc4)c(C)c3C)c2cc1OC,MET M1250T,enzyme activity,1 µM,-2
C=CC(=O)Nc1cc(Nc2nccc(Nc3cc(Cl)c(F)cc3C(C)(C)O)n2)c(OC)cc1N1CC[C@@H](N(C)C)C1,MET,enzyme activity,1 µM,30
COc1cc2ncnc(Nc3ccc(Oc4ccccc4)cc3C)c2cc1OC,MET M1250T,enzyme activity,1 µM,-1
CNC(=O)c1cc(Oc2ccc(NC(=O)Nc3ccc(Cl)c(C(F)(F)F)c3)cc2)ccn1,MET,enzyme activity,0.3 µM,-22
CN(C)C1CCN(CC#Cc2nn(C3CCCC3)c3nc(NCc4ccccc4)ncc23)C1 (stereo not shown),MET,"enzyme activity, FRET",10 µM,72
O=C(CSc1nc2nccnc2c(=O)n1CCc1ccccc1)Nc1nccs1,MET,enzyme activity,10 µM,-2
CCCS(=O)(=O)Nc1ccc(F)c(C(=O)c2c[nH]c3ncc(-c4ccc(Cl)cc4)cc23)c1F,MET,enzyme activity,1 µM,< 20
CSc1nc(C)c(-c2ccnc(Nc3ccc(N4CCOCC4)cc3)c2)[nH]1,MET,cell-free assay,10 µM,28.2
CNC(=O)c1cc2c(Oc3ccc(NC(=O)C4(C(=O)Nc5ccc(F)cc5)CC4)cc3)ccnc2cc1OC,"Hepatocyte growth factor receptor (MET, Homo sapiens, UniProt P08581, Y1230C)","enzyme activity, radiometric",1 µM,100
